Data: ChEMBL document CHEMBL4000173, “An evaluation of central penetration from a peripherally administered oxytocin receptor selective antagonist in nonhuman primates” (Bioorg Med Chem, 2017)

Key:
Oxytocin receptor = biological target: T1, Oxytocin receptor (Homo sapiens, UniProt P30559); test: Displacement of [3H]Oxytocin from human OXTR expressed in CHO cell membranes after 90 mins by liquid scintillation counting method
T1 sequence (P30559 whole entry): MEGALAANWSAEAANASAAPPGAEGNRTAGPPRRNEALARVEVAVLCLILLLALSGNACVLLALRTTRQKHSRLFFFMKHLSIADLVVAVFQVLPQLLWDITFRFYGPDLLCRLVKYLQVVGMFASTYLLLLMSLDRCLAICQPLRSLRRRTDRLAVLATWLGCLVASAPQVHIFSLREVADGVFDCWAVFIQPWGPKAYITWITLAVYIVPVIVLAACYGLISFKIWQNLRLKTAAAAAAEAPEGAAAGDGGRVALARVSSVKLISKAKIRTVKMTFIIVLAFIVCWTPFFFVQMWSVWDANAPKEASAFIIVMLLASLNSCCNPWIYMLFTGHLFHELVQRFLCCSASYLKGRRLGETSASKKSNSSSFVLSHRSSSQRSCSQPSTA

Brain = test: Drug uptake in Sprague-Dawley rat brain at 126 to 295 uCi, iv administered as 30 mins bolus infusion after 15 to 90 mins by PET imaging method; type: ADME, organism-based; conditions: in vivo
[1] = Drug uptake in Sprague-Dawley rat skull at 340 to 390 uCi, im up to 120 mins by PET imaging method; type: ADME, organism-based; conditions: in vivo, 2 h
Procedure, shortened: (§1)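 Female Sprague-Dawley rats, 200–330 g, under 4–5% isoflurane in oxygen. [18F]tracer, 340–390 μCi in 100 μl, injected IM just above the knee of the hind leg. PET starting 15 min post injection, 2 h scan, with 7 min Co-57 transmission scan. Time-activity curves of mean nCi/cc, n=3.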

[2] = Drug uptake in Sprague-Dawley rat muscle at 340 to 390 uCi, im up to 120 mins by PET imaging method; type: ADME, organism-based, Muscle tissue; conditions: in vivo, 2 h; procedure, shortened: as §1
[3] = Drug uptake in Sprague-Dawley rat muscle at 126 to 295 uCi, iv administered as 30 mins bolus infusion after 15 to 90 mins by PET imaging method; type: ADME, organism-based, Muscle tissue; conditions: in vivo
[4] = Drug uptake in Sprague-Dawley rat skull at 126 to 295 uCi, iv administered as 30 mins bolus infusion after 15 to 90 mins by PET imaging method; type: ADME, organism-based; conditions: in vivo
[5] = Tmax in rhesus monkey CSF at 7690 ug administered via intranasal nebulization for 8 mins by LC-MS method; type: ADME, Macaca mulatta, Cerebrospinal fluid; conditions: inhaled or intranasal
Procedure, shortened: (§2)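 Four male rhesus macaques, 5 years old, 9–13 kg, under Telazol (4–5 mg/kg IM) then IV propofol. Dose in propylene glycol given by face mask from a pediatric nebulizer for 8 min. Lumbar CSF collected by passive drip at 60 and 120 min; blood-tinged CSF excluded. Plasma solid-phase extracted with ethyl acetate. LC-MS/MS in duplicate against an internal standard and a 0.8–10 pg/ml calibration curve. ke = (lnC1 − lnC2)/(t2 − t1), confirmed by semi-log regression; t1/2 = 0.693/ke.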

[6] = Cmax in rhesus monkey CSF at 7690 ug administered via intranasal nebulization for 8 mins by LC-MS method; type: ADME, Macaca mulatta, Cerebrospinal fluid; parameters: dose 7690 ug, route nasal; conditions: inhaled or intranasal
Procedure, shortened: (§3)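 Four male rhesus macaques (5 yr, 9–13 kg) under IM Telazol, then IV propofol. Drug in propylene glycol (low 120 μg/ml, high 6.15 mg/ml) was aerosolised for 8 min by pediatric nebuliser through a face mask. Dose was taken from the nebuliser residue. Lumbar CSF was collected by passive drip at 60 and 120 min; blood-tinged samples were discarded. CSF was run unprocessed by LC-MS/MS in duplicate against an artificial-CSF calibration (0.8–10 pg/ml) with internal standard.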

[7] = Cmax in rhesus monkey CSF at 202 ug administered via intranasal nebulization for 8 mins by LC-MS method; type: ADME, Macaca mulatta, Cerebrospinal fluid; parameters: dose 202 ug, route nasal; conditions: inhaled or intranasal; procedure, shortened: as §3
[8] = Tmax in rhesus monkey CSF at 202 ug administered via intranasal nebulization for 8 mins by LC-MS method; type: ADME, Macaca mulatta, Cerebrospinal fluid; conditions: inhaled or intranasal; procedure, shortened: as §2
[9] = Half life in rhesus monkey CSF at 7690 ug administered via intranasal nebulization for 8 mins by LC-MS method; type: ADME, Macaca mulatta, Cerebrospinal fluid; conditions: in vivo, inhaled_or_intranasal; procedure, shortened: as §2
[10] = Cmax in rhesus monkey plasma at 202 ug administered via intranasal nebulization for 8 mins by LC-MS method; type: ADME, cell-free, Macaca mulatta; parameters: dose 202 ug, route nasal; conditions: inhaled or intranasal
Procedure, shortened: (§4)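 Anesthetised male rhesus macaques (Telazol IM, propofol IV) inhaled drug in propylene glycol (low 120 μg/ml, high 6.15 mg/ml) by pediatric nebuliser and face mask for 8 min; dose was taken from nebuliser residue. Plasma (stored −80 C) was spiked with internal standard and extracted by solid-liquid extraction with ethyl acetate, then dried and redissolved in water/methanol/formic acid 70:30:0.1. It was measured in duplicate by C18 LC-MS/MS against a rhesus-plasma calibration. Recovery was about 86%.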

[11] = Elimination rate constant in rhesus monkey plasma at 202 to 7690 ug administered via intranasal nebulization for 8 mins by LC-MS method; type: ADME, cell-free, Macaca mulatta; conditions: inhaled or intranasal; procedure, shortened: as §2
[12] = Tmax in rhesus monkey plasma at 202 ug administered via intranasal nebulization for 8 mins by LC-MS method; type: ADME, cell-free, Macaca mulatta; conditions: inhaled or intranasal; procedure, shortened: as §2
Rhesus monkey [13] = test: Activity at OXTR in rhesus monkey assessed as concentration in CSF required to elicit behavioral effects at 6.15, im; type: functional, Macaca mulatta
Procedure, shortened: (§5)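 Estimated OXTR-relevant CSF targets for male rhesus macaques. Values come from OT levels before and after aerosolized IN OT (24 IU) reported in earlier work. They assume a 10 ml total CSF volume and scale from the in vitro Ki, which was measured by displacing 2 nM [3H]OT.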

[14] = Half life in rhesus monkey plasma at 202 to 7690 ug administered via intranasal nebulization for 8 mins by LC-MS method; type: ADME, cell-free, Macaca mulatta; conditions: inhaled or intranasal; procedure, shortened: as §2
[15] = Cmax in rhesus monkey CSF at 1650 ug, im by LC-MS method; type: ADME, organism-based, Macaca mulatta, Cerebrospinal fluid; parameters: dose 1650 ug, route intramuscular
[16] = Cmax in rhesus monkey plasma at 7690 ug administered via intranasal nebulization for 8 mins by LC-MS method; type: ADME, cell-free, Macaca mulatta; parameters: dose 7690 ug, route nasal; conditions: inhaled or intranasal; procedure, shortened: as §4
Rhesus monkey [17] = test: In vivo antagonist activity at OXTR in rhesus monkey assessed as concentration in CSF required to displace endogenous oxytocin at 7.69 mg administered via intranasal nebulization for 8 mins; type: functional, Macaca mulatta; procedure, shortened: as §5
Rhesus monkey [18] = test: In vivo antagonist activity at OXTR in rhesus monkey assessed as concentration in CSF required to displace endogenous oxytocin at 6.15, im; type: functional, Macaca mulatta; procedure, shortened: as §5
[19] = Tmax in rhesus monkey plasma at 6150 ug, im by LC-MS method; type: ADME, organism-based, Macaca mulatta
Procedure, shortened: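 Male rhesus macaques (5 yr, 9–13 kg), anaesthetised with Telazol IM then IV propofol drip, given 6.15 mg in propylene glycol (6.15 mg/ml) into inner thigh muscle (n=2). Plasma separated, stored −80 C, extracted by solid-liquid phase with ethyl acetate plus internal standard. LC-MS/MS (C18, water/methanol/formic acid) in duplicate against calibration curve in rhesus plasma; time of maximum plasma concentration taken.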

[20] = Elimination rate constant in rhesus monkey CSF at 7690 ug administered via intranasal nebulization for 8 mins by LC-MS method; type: ADME, Macaca mulatta, Cerebrospinal fluid; conditions: in vivo, inhaled_or_intranasal; procedure, shortened: as §2
Rhesus monkey [21] = test: Activity at OXTR in rhesus monkey assessed as concentration in CSF required to elicit behavioral effects at 7.69 mg administered via intranasal nebulization for 8 mins; type: functional, Macaca mulatta; procedure, shortened: as §5
[22] = Cmax in rhesus monkey plasma at 6150 ug, im by LC-MS method; type: ADME, organism-based, Macaca mulatta; parameters: dose 6150 ug, route intramuscular
Procedure, shortened: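 Anesthetised male rhesus macaques (n=2; Telazol IM, propofol IV) received 6.15 mg in propylene glycol (6.15 mg/ml) injected into the inner thigh muscle. Plasma was spiked with internal standard and extracted by solid-liquid extraction with ethyl acetate, then redissolved in water/methanol/formic acid 70:30:0.1. It was quantified in duplicate by C18 LC-MS/MS against a rhesus-plasma calibration curve.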

[23] = Tmax in rhesus monkey plasma at 7690 ug administered via intranasal nebulization for 8 mins by LC-MS method; type: ADME, cell-free, Macaca mulatta; conditions: inhaled or intranasal; procedure, shortened: as §2

## Cc1ccccc1N1CCN(S(=O)(=O)CC23CCC(CC2NC(=O)C(N)CCS(C)(=O)=O)C3(C)C)CC1 (stereo not given)
Oxytocin receptor
  Ki: 17 nM

## CS(=O)(=O)N1CCC(Oc2ccc(CC(=O)N3CCC(N4C(=O)CCc5ccccc54)CC3)c(OCC[18F])c2)CC1
Brain
  Drug uptake: Active
[1]
  Drug uptake: Active
[2]
  Drug uptake: Active
[3]
  Drug uptake: Active
[4]
  Drug uptake: Active

## CS(=O)(=O)N1CCC(Oc2ccc(CC(=O)N3CCC(N4C(=O)CCc5ccccc54)CC3)c(OCCF)c2)CC1
[5]
  Tmax: 1 h
[6]
  Cmax: 0.0972 ng/mL
[7]
  Cmax: 0.00736 ng/mL
[8]
  Tmax: 2 h
[9]
  t1/2: 1.6 h
[10]
  Cmax: 1.16 ng/mL
[11]
  k el at 8 min: 0.0004 s⁻¹
[12]
  Tmax: 5 min
Rhesus monkey [13]
  Activity: 24 pM
[14]
  half-life: 0.483 h
[15]
  Cmax: 0.478 ng/mL
[16]
  Cmax: 156 ng/mL
Rhesus monkey [17]
  Activity: 56 pM
Rhesus monkey [18]
  Activity: 56 pM
[19]
  Tmax: 1 h
[20]
  Kel: 0.007 min⁻¹
Rhesus monkey [21]
  Activity: 24 pM
[22]
  Cmax: 740 ng/mL
[23]
  Tmax: 0.25 h
